Measurements collected from several papers.
Lines come from different studies, so protocols differ.
Target: MAP kinase-activated protein kinase 2 (MAPKAPK2, Homo sapiens, UniProt P49137)

SMILES | effect on | action | method | concentration | quantity | value
Cc1ccc(Nc2nccc(N(C)c3ccc4c(C)n(C)nc4c3)n2)cc1S(N)(=O)=O | enzyme activity | inhibitor | – | 10 µM | inhibition | 11%
Cn1nc(C(=O)NCc2ccc(C(=O)O)cc2)cc1-c1ccc2[nH]ccc2c1 | cell-free assay | – | competition with immobilised ligand | 0.1 µM | remaining binding | 55%
Nc1nc(Nc2ccccc2)sc1C(=O)c1c(F)cccc1F | enzyme activity | inhibitor | – | 10 µM | remaining activity | 99%
CCN(CC)c1ccc(C2=NNC(=O)CC2C)cc1[N+](=O)[O-] (stereo not drawn) | enzyme activity | inhibitor | – | 10 µM | remaining activity | 86%
FC(F)(F)Oc1cccc(-c2cnc3ccc(-c4ccncc4)nn23)c1 | enzyme activity | inhibitor | radiometric | 1 µM | activity vs control | 93%
CCCS(=O)(=O)Nc1ccc(F)c(C(=O)c2c[nH]c3ncc(-c4ccc(Cl)cc4)cc23)c1F | enzyme activity | inhibitor | – | 1 µM | inhibition | < 10%
FC(F)c1nc2ccccc2n1-c1nc(N2CCOCC2)nc(N2CCOCC2)n1 | enzyme activity | inhibitor | – | 10 µM | remaining activity | 91%
Cc1nc(C2CCN(C(=O)c3ccc(OC(F)(F)F)cc3N)CC2)c2ncc(N3CCN(C)CC3)cc2n1 | cell-free assay | – | competition with immobilised ligand | 1 µM | remaining binding | 100%
C=CC(=O)Nc1cc(Nc2nccc(Nc3cc(Cl)c(F)cc3C(C)(C)O)n2)c(OC)cc1N1CC[C@@H](N(C)C)C1 | enzyme activity | inhibitor | – | 1 µM | inhibition | 4%
CCCOc1ccc(OC)c(F)c1C(=O)c1ccc(C(=O)N[C@@H]2CNC[C@H]2NC(=O)c2ccc3[nH]ncc3c2)cc1 | enzyme activity | inhibitor | – | 10 µM | remaining activity | 49%
Clc1ccc(Nc2nnc(Cc3ccncc3)c3ccccc23)cc1 | cell-free assay | – | – | 0.5 µM | remaining signal | 98.8%
Cn1cc(Cl)c2c(Oc3c(F)cc(Nc4cc(Cl)nc(N)n4)cc3F)ccnc21 | cell-free assay | – | competition with immobilised ligand | 0.1 µM | remaining binding | 100%
O=C1Nc2ccc(Cl)cc2C1=Cc1cc(Cl)c(O)c(Cl)c1 | cell-free assay | – | – | 0.5 µM | remaining signal | 100%
O=C(Nc1cnn(-c2csc(C(=O)NC3COC3)c2)c1)Nc1ccccc1Cl | enzyme activity | inhibitor | – | 5 µM | remaining activity | 97.1%
Cc1cnc(NC2CCOCC2)nc1-n1cnc(C(=O)NC(CN)c2cc(F)cc(Cl)c2)c1 (stereo not drawn) | enzyme activity | inhibitor | radiometric | 1 µM | remaining activity | 108%
COc1cc(Nc2cnc(C#N)c(O[C@H](C)CN(C)C)n2)ncc1-c1cnn(C)c1 | enzyme activity | inhibitor | radiometric | 10 µM | remaining activity | 104%
CN(C)C1CCN(CC#Cc2nn(C3CCCC3)c3nc(NCc4ccccc4)ncc23)C1 (stereo not drawn) | enzyme activity | inhibitor | FRET | 10 µM | inhibition | 0%

SMILES | effect on | action | method | concentration | quantity | value
CS(=O)(=O)Nc1cccc(-c2csc(NC(=O)CSc3nc4nccnc4c(=O)n3CCc3ccccc3)n2)c1 | enzyme activity | inhibitor | – | 10 µM | inhibition | 1%
Cc1c(NC(=O)c2cc(C(N)=O)nc3cc(F)ccc23)c(C(F)(F)F)nn1Cc1ccc(C#N)cc1 | cell-free assay | – | competition with immobilised ligand | 1 µM | remaining binding | 97%
CC(C)(C)c1nc2c(s1)c1nc(N)ncc1c1ccc(NS(=O)(=O)c3c(F)cccc3F)c(F)c12 | enzyme activity | inhibitor | radiometric | 1 µM | remaining activity | 69%
CN1CC(Oc2cnc(C#N)cc2-c2ccn3nc(NC(=O)C4CC4)cc3c2)C1 | enzyme activity | inhibitor | – | 1 µM | inhibition | -21%
COc1cc(Nc2c(C#N)cnc3cc(OCCCN4CCN(C)CC4)c(OC)cc23)c(Cl)cc1Cl | cell-free assay | – | – | 0.5 µM | remaining signal | 94.7%
CNc1cccc2cc(C(=O)Nc3ccc(C(=O)O)cc3)c(=O)[nH]c12 | enzyme activity | inhibitor | – | 10 µM | inhibition | 11%
CNC(=O)c1cc(Oc2ccc(NC(=O)Nc3ccc(Cl)c(C(F)(F)F)c3)cc2)ccn1 | enzyme activity | inhibitor | – | 0.3 µM | inhibition | 4%
CCS(=O)(=O)c1cc2cc(C[C@](O)(CC(C)(C)c3ccc(F)cc3C(N)=O)C(F)(F)F)[nH]c2cn1 | cell-free assay | – | competition with immobilised ligand | 1 µM | remaining binding | 100%
COc1cc(/C=C/C(=O)CC(=O)/C=C/c2ccc(O)c(OC)c2)ccc1O | enzyme activity | inhibitor | – | 1 µM | activity vs control | 90%
Nc1cnc(N2CCc3cc(S(=O)(=O)Nc4c(F)cc(Cl)cc4F)cc(N4CCCC4=O)c32)nc1 | cell-free assay | – | competition with immobilised ligand | 1 µM | remaining binding | 100%
COc1cc2ncnc(Nc3ccc(Oc4ccccc4)c(C)c3C)c2cc1OC | enzyme activity | inhibitor | – | 1 µM | inhibition | -17%
CCN(CC)CCNC(=O)c1c(C)[nH]c(/C=C2\C(=O)Nc3ccc(F)cc32)c1C | enzyme activity | inhibitor | – | 10 µM | inhibition | 15%
c1ccc(N2CCN(Cc3nc4ccccc4[nH]3)CC2)nc1 | binding | – | competition with immobilised ligand | 1 µM | remaining binding | 100%
CC(C)(C)C(=O)c1sc(NC2CCCCC2)nc1N | enzyme activity | inhibitor | – | 10 µM | remaining activity | 102%
Oc1cccc(-c2nc(N3CCOCC3)c3oc4ncccc4c3n2)c1 | enzyme activity | inhibitor | – | 10 µM | remaining activity | 90%
C[C@H](NC(=O)c1cnc2n1[C@](C)(Cc1ccc(C#N)cc1)C(=O)N2c1cc(Cl)c(F)c(Cl)c1)C(=O)NC1(c2ccccn2)CC1 | cell-free assay | – | competition with immobilised ligand | 1 µM | remaining binding | 100%
